Sampled rows, rich in hits. Any-hit rate of the full collection: about 5.7%.
Beta apoptosis: beta cell apoptosis inhibition; INS-1E cytokine-induced death, ATP luminescence, 48 h; percent of positive-control rescue, neutral wells zero; protection from apoptosis, % (concentration not given with the values); 300,000 tested, 0.8% active; AID 435005;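 active = Every replicate reaches about 75%, or at least half do and their mean reaches it too, limit read from the data; inconclusive = At least half of replicates reach the limit but their mean does not; inactive = Under half of replicates reach the limit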;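 note: 0% = cytokine-treated negative control wells and 100% = positive control rescue; higher means more ATP so stronger rescue from cytokine killing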
Mdm2 MdmX PPI: human Mdm2/MdmX binding inhibition; O15151+Q00987; SaOS-2 split-luciferase Mdm2/MdmX complementation, luminescence; inhibition, % at 8 µM; 330,000 tested, 3% active; AID 485346;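 active = inhibition of at least 50% at 8 µM in the primary screen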
Target sequence (O15151 whole entry, looked up): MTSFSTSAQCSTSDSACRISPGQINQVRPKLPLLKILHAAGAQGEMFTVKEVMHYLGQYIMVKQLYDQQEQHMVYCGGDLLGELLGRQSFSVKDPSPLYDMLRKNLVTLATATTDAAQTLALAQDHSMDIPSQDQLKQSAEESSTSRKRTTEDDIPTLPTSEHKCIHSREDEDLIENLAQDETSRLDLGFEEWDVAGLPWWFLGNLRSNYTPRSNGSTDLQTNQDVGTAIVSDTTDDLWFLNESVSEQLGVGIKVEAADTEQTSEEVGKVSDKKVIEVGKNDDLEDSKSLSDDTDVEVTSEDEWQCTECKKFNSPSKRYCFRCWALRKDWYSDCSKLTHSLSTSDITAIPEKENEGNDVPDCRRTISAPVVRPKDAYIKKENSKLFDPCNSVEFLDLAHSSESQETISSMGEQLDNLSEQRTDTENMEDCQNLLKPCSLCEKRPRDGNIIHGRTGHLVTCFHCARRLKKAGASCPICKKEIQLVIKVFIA
Target sequence (Q00987 whole entry, looked up): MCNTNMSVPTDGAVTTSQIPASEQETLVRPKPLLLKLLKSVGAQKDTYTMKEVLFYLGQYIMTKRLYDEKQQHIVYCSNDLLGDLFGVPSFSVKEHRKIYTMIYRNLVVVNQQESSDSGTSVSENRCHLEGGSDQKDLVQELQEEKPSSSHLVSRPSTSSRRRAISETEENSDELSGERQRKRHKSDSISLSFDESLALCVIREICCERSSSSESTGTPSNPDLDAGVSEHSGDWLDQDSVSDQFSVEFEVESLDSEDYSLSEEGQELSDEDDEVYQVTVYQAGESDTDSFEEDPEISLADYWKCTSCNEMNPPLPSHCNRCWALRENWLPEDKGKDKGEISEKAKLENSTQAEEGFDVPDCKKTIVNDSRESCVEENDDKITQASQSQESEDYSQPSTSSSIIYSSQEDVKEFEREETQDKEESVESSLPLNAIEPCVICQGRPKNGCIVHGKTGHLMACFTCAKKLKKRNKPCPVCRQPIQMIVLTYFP
CSC inhib: cancer stem cell inhibition. cancer stem cell-like cells viability, luminescence. 300,000 tested, 1.1% active. inhibition, % at 7.5 µM. AID 2717; in the data active = inhibition above about 75%; inconclusive = no clear call, values can overlap the other calls; tested in HMLE shEcad cells
Calb FLC: affects C. albicans growth with fluconazole; C. albicans CaCi-2 (fluconazole-resistant clinical isolate) + fluconazole, Alamar Blue growth, 48 h; growth inhibition, % (test concentration not listed); 300,000 tested, 0.57% active; AID 1979;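 active = growth inhibition above about 58% in most replicates, limit read from the data, passing the limit was not always enough; inconclusive = exactly half the replicates above a set limit; inactive = most replicates below a set limit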;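 note: all wells also contain fluconazole at 8 µg/ml as a sub-toxic cotreatment; 0% = median of DMSO wells and 100% = median of geldanamycin control wells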
SKKanGAS inh: SKKanGAS growth inhibition | AID 1662 | inhibition, % at 7.5 µM | 300,000 tested, 1.3% active | S. pyogenes SKKanGAS, kanamycin growth, BacTiter-Glo, 6 h;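 active = mean replicate score, as percent of positive control median, at least 50; inconclusive = mean below 50 but one replicate at or above 50; inactive = mean and every replicate below 50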;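 note: strain carries kanamycin resistance gene driven by streptokinase promoter and grows in 40 µg/ml kanamycin; loss of luminescence reflects streptokinase promoter inhibition or plain growth inhibition; 0% = median of DMSO wells and 100% = positive control at its reference dose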
T cruzi inh: blocks replication of Trypanosoma cruzi; inhibition, % (no concentration beside the values); T. cruzi beta-gal in NIH3T3, luminescence, 90 h; 300,000 tested, 1.4% active; AID 1885;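 active = mean inhibition across valid replicates above about 55%, limit read from the data; inconclusive = mean below that limit but half or more replicates reach it; inactive = mean below it, under half of replicates reach it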;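 note: signal also drops with host cell toxicity which is not excluded here; 0% = plate median of DMSO wells and 100% = zero luminescence signal; higher percent means less beta-gal luminescence so fewer parasites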
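System: mouse NIH/3T3 fibroblasts infected with β-gal-expressing T. cruzi Tulahuen C4 / Input: NIH/3T3 cells, 5,000 per well / Buffer or medium: Low-serum DMEM with 2% FBS / Probe or stimulus: 5000 reporter trypomastigotes per well / Schedule: ≥90 h infection period, 3 h prior cell attachment / Measured by: GalScreen luminescence, 60 min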
Active calls of the source: *; ? = inconclusive; . = no result given.

SMILES	Beta apoptosis	Mdm2 MdmX PPI	CSC inhib	Calb FLC	SKKanGAS inh	T cruzi inh
O=C(CCN1CCN(C/C=C/c2ccccc2)CC1)Nc1ccccc1	-2	-27	8	3	8	56*
CC(=O)Nc1ccc(-c2csc(NC(=O)CCNC(=O)c3ccco3)n2)cc1	7	25	1	.	.	.
CCc1ccc(N=Nc2ccc(O)c3[nH]cnc23)cc1	4	19	82*	.	.	.
O=C(COC(=O)c1ccc2c(c1)OCCO2)NCCc1ccccc1	-2	-5	-25	.	.	.
COc1ccc(-c2nc(Cn3c(SCc4cccc(F)c4)nc4ccncc43)c(C)o2)cc1OC	21	19	82*	2	11	18
Cc1ccc(OCc2cc(C(=O)NCc3cnn(-c4cccc(F)c4)c3)no2)cn1	-3	-13	1	78*	-4	2
Cc1ccc(NS(=O)(=O)c2cc3c4c(cccc4c2)C(=O)NC3=O)cc1C	14	40	79*	-6	14	16
S=C1NC[C@H](CC2CCCCC2)N1CC1CCCCC1	23	33	28	-7	61*	31
CC1(c2ccccc2Cl)NC(=O)N(CC(=O)Nc2ccc(N3CCCCC3)cc2)C1=O (stereo unspecified)	6	14	-1	-4	-7	3
S=C(Nc1ccccc1)N1CCn2cccc2C1c1cccnc1 (stereo unspecified)	2	28	-19	-1	-4	31
COc1ccc2[nH]c(C)c(CCN(Cc3cccs3)C(=S)Nc3cccc(F)c3)c2c1	0	27	7	8	17	63*
Cc1nn(-c2ccccc2)c(N)c1N=Nc1ccc(Cl)cc1	-2	-123	79*	98*	-15	-14
CC(C)(C)OC(=O)N1CCN(C(=O)c2[nH]cnc2C(=O)N[C@@H](Cc2ccccc2)C(=O)OCc2ccccc2)CC1	-2	-1	0	2	3	-11
C=CCCO[C@@H]1O[C@@H](C)[C@H](O)C[C@H]1O	-6	9	-25	.	.	.
CCOc1ccc(/C=C/c2c([N+](=O)[O-])c(=O)n(C)c(=O)n2C)cc1	1	34	-7	-10	2	-4
C/C(Cn1nnc([N+](=O)[O-])n1)=N\NC(=O)c1cccc(Cl)c1	67	29	-6	19	2	57*
O=[N+]([O-])c1ccc(C2=NN(CCO)C(=Nc3ccc(OC(F)(F)F)cc3)SC2)cc1	-10	18	89*	0	28	9
CCOC(=O)c1cccc(C2=CC(=O)C[C@H](c3ccc(OC)cc3)C2)c1	-2	-59	-11	.	.	.
Cc1ccsc1/C=N/NC(=O)Cc1ccc(Cl)cc1	-4	-9	-6	-13	-10	-2
Cc1ccc2nc(-c3ccccc3O)c(Nc3ccc4c(c3)OCCO4)n2c1	13	-1	-3	19	4	50
C=CCC1S/C(=N/N=C/c2cccs2)NC1=O (stereo unspecified)	7	-17	1	1	-3	-25
Cc1ccc(C)c(NC(=O)NNC(=O)c2cc3ccccc3cc2O)c1	-12	26	11	-1	6	-3
COc1ccccc1/C=C/CN1CCC(n2nccc2NC(=O)CCc2ccccc2)CC1	78*	43	2	4	-2	33
CCCOc1ccc(-c2nc(N3CCN(CC)CC3)c3ccccc3n2)cc1	7	36	88*	9	1	34
Cc1cccn2c(=O)c3cc(C(N)=S)c(=N)n(CCCN4CCOCC4)c3nc12	10	22	-3	-11	-1	24
SMILES	Beta apoptosis	Mdm2 MdmX PPI	CSC inhib	Calb FLC	SKKanGAS inh	T cruzi inh
O=C(Nc1ncc(S(=O)(=O)c2ccc([N+](=O)[O-])cc2)s1)c1cccc2ccccc12	32	42	112*	20	8	58*
CC(=O)CSc1ccc(-c2nc3ccccc3[nH]2)cn1	79*	-93	43	-1	9	5
CC1CCCCN1CC(O)COCc1ccc(Cl)cc1 (stereo unspecified)	.	-17	-5	-2	-5	10
S=C(Nc1ccccc1Cl)N1CCCCCC1	1	-18	-4	-10	-4	1
O=C(Cc1ccccc1)Nc1ccc(NC(=O)c2cccc(Cl)c2)cc1	-1	37	-5	-6	-9	10
OC(COc1ccccc1)CN1CCN(C(c2ccccc2)c2ccccc2)CC1 (stereo unspecified)	.	20	25	-4	4	14
Cc1ccc(C)c(N2CN(Cc3cccnc3)CNC2=S)c1	.	-4	.	-18	-10	61*
CN(C)C(CNC(=O)CCc1nc2sc3c(c2c(=O)[nH]1)CCCC3)c1ccccc1 (stereo unspecified)	3	-17	-1	1	-9	-6
CC(=O)Oc1ccc(C2=NN(c3ccccc3)C(c3ccccc3)C2)cc1 (stereo unspecified)	1	21	108*	-3	65*	32
CC(C)(C)c1cc[n+](C2=C([O-])c3ccccc3C(=O)/C2=N\S(=O)(=O)c2cccs2)cc1	107*	50	66	57	56*	15
COC(=O)C(Nc1ccccc1Cl)(c1cc(C)c(O)c(C)c1)C(F)(F)F (stereo unspecified)	9	22	3	30	88*	14
CCCc1c(-c2ccc(O)cc2)nn(-c2ccc(O)cc2)c1-c1ccc(O)cc1	-1	46	84*	.	16	-4
CCC(Sc1nc(C)cc(C)n1)C(=O)Nc1cc(C)on1 (stereo unspecified)	2	11	3	-24	5	-5
COc1cccc(NC(=S)N(CCc2nc3cc(C)c(C)cc3[nH]2)Cc2cccnc2)c1	.	-5	.	5	-6	-13
COc1ccc(C2c3c(ncn(CCCO)c3=N)Oc3ccc4ccccc4c32)cc1OC (stereo unspecified)	.	44	.	16	2	12
CCC(=O)Nc1nc2ccccc2n1Cc1ccccc1Cl	16	50	24	36	63*	-2
COc1ccc(/C=N\NC(=S)SCN2C(=O)C3CCC(C)(C2=O)C3(C)C)cc1 (stereo unspecified)	1	13	12	-2	4	-13
CC(C)(C)OC(=O)C[C@H]1C/C=C\C[C@H](CC(=O)N(CCO)Cc2ccccc2)C(=O)N[C@@H](c2ccccc2)COC1=O	1	-28	-1	.	.	.
CC12CCC(CC1)C(C)(C)O2	-2	.	-1	6	100*	-2
O=C(N/N=C/c1ccc([N+](=O)[O-])o1)c1ccc(O)cc1	100*	.	-18	.	27	44
Cc1nc(NC(=O)c2ccc(Cl)cc2)sc1Cc1ccc2c(c1)OCO2	23	36	79*	0	22	-17
Oc1ccc(C2=NNC(c3ccc(O)cc3)=NN2)cc1	-2	6	-14	94*	0	-1
CCc1cc(-c2[nH]ncc2-c2ccc(OC)cc2)c(O)cc1O	-12	37	53	-6	-6	20
CN1CCC(Oc2ccccc2Sc2ccc(C(F)(F)F)cc2)CC1	18	46	75*	0	7	37
